# Assay results from ChEMBL document CHEMBL1821556, “Structure-activity relationships of antitubercular nitroimidazoles. 3. Exploration of the linker and lipophilic tail of ((s)-2-nitro-6,7-dihydro-5H-imidazo[2,1-b][1,3]oxazin-6-yl)-(4-trifluoromethoxybenzyl)amine (6-amino PA-824)” (J Med Chem, 2011).
# B1: Deazaflavin-dependent nitroreductase (Mycobacterium tuberculosis), P9WP15 (protein)
# chain: MPKSPPRFLNSPLSDFFIKWMSRINTWMYRRNDGEGLGGTFQKIPVALLTTTGRKTGQPRVNPLYFLRDGGRVIVAASKGGAEKNPMWYLNLKANPKVQVQIKKEVLDLTARDATDEERAEYWPQLVTMYPSYQDYQSWTDRTIPIVVCEP
# How the values were obtained:
# [1] = substrate: COC(=O)c1cc(CN[C@@H]2COc3nc([N+](=O)[O-])cn3C2)ccc1OC(F)(F)F; test: (§1) Ratio of Kcat to Km for Mycobacterium tuberculosis deazaflavin-dependent nitroreductase
# Outline: (§2)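 Each compound was tested as a substrate of Mtb deazaflavin-dependent nitroreductase (Ddn). kcat/KM was derived from the kinetics of reduced F420 reoxidation. Assays were repeated in two independent laboratories until concordant, and values are averages of multiple measurements.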
# [2] = substrate: CCNC(=O)N(Cc1ccc(OC(F)(F)F)cc1)[C@@H]1COc2nc([N+](=O)[O-])cn2C1; test: as §1; outline: as §2
# [3] = substrate: O=[N+]([O-])c1cn2c(n1)OC[C@@H](NC(c1ccc(OC(F)(F)F)cc1)c1ncc[nH]1)C2; test: as §1; outline: as §2
# [4] = substrate: CC(N[C@@H]1COc2nc([N+](=O)[O-])cn2C1)c1ccc(OC(F)(F)F)cc1; test: as §1; outline: as §2
# [5] = substrate: O=[N+]([O-])c1cn2c(n1)OC[C@@H](NCc1ccc(OC(F)(F)F)cc1OCC1CC1)C2; test: as §1; outline: as §2
# [6] = substrate: O=[N+]([O-])c1cn2c(n1)OC[C@@H](NCc1ccc(OC(F)(F)F)cc1N1CCOCC1)C2; test: as §1; outline: as §2
# [7] = substrate: O=C(c1ccccc1)N(Cc1ccc(OC(F)(F)F)cc1)[C@@H]1COc2nc([N+](=O)[O-])cn2C1; test: as §1; outline: as §2
# [8] = substrate: O=[N+]([O-])c1cn2c(n1)OC[C@@H](NCc1ccc(OC(F)(F)F)cc1)C2; test: as §1; outline: as §2
# [9] = substrate: O=[N+]([O-])c1cn2c(n1)OC[C@@H](NCc1ccc(OC(F)(F)F)cc1N1CCCCC1)C2; test: as §1; outline: as §2
# [10] = substrate: O=[N+]([O-])c1cn2c(n1)OC[C@@H](OCc1ccc(OC(F)(F)F)c(O)c1)C2; test: as §1; outline: as §2
# [11] = substrate: O=[N+]([O-])c1cn2c(n1)OC[C@@H](NC(c1ccc(OC(F)(F)F)cc1)c1ncco1)C2; test: as §1; outline: as §2
# [12] = substrate: O=[N+]([O-])c1cn2c(n1)OC[C@@H](NCc1ccc(OC(F)(F)F)cc1F)C2; test: as §1; outline: as §2
# [13] = substrate: CCCN(Cc1ccc(OC(F)(F)F)cc1)[C@@H]1COc2nc([N+](=O)[O-])cn2C1; test: as §1; outline: as §2
# [14] = substrate: NC(=O)C(N[C@@H]1COc2nc([N+](=O)[O-])cn2C1)c1ccc(OC(F)(F)F)cc1; test: as §1; outline: as §2
# [15] = substrate: CN1CCN(c2cc(CN[C@@H]3COc4nc([N+](=O)[O-])cn4C3)ccc2OC(F)(F)F)CC1; test: as §1; outline: as §2
# [16] = substrate: O=[N+]([O-])c1cn2c(n1)OC[C@@H](NCc1ccc(OC(F)(F)F)cc1Br)C2; test: as §1; outline: as §2
# [17] = substrate: O=[N+]([O-])c1cn2c(n1)OC[C@@H](NC(CCO)c1ccc(OC(F)(F)F)cc1)C2; test: as §1; outline: as §2
# [18] = substrate: CN1CCN(c2cc(OC(F)(F)F)ccc2CN[C@@H]2COc3nc([N+](=O)[O-])cn3C2)CC1; test: as §1; outline: as §2
# [19] = substrate: O=[N+]([O-])c1cn2c(n1)OC[C@@H](NCc1ccc(OC(F)(F)F)c(F)c1)C2; test: as §1; outline: as §2
# [20] = substrate: CCCCC(N[C@@H]1COc2nc([N+](=O)[O-])cn2C1)c1ccc(OC(F)(F)F)cc1; test: as §1; outline: as §2
# [21] = substrate: O=[N+]([O-])c1cn2c(n1)OC[C@@H](NC(CO)c1ccc(OC(F)(F)F)cc1)C2; test: as §1; outline: as §2
# [22] = substrate: O=[N+]([O-])c1cn2c(n1)OC[C@@H](NCc1ccc(OC(F)(F)F)c(Cl)c1)C2; test: as §1; outline: as §2
# [23] = substrate: O=[N+]([O-])c1cn2c(n1)OC[C@@H](NCc1ccc(OC(F)(F)F)cc1OC1CC1)C2; test: as §1; outline: as §2
# [24] = substrate: CCCC(N[C@@H]1COc2nc([N+](=O)[O-])cn2C1)c1ccc(OC(F)(F)F)cc1; test: as §1; outline: as §2
# [25] = substrate: O=[N+]([O-])c1cn2c(n1)OC[C@@H](NCc1ccc(OC(F)(F)F)cc1OCc1ccccc1)C2; test: as §1; outline: as §2
# [26] = substrate: CC(C)N(Cc1ccc(OC(F)(F)F)cc1)[C@@H]1COc2nc([N+](=O)[O-])cn2C1; test: as §1; outline: as §2
# [27] = substrate: O=C(c1ccc(Cl)cc1)N(Cc1ccc(OC(F)(F)F)cc1)[C@@H]1COc2nc([N+](=O)[O-])cn2C1; test: as §1; outline: as §2
# [28] = substrate: O=[N+]([O-])c1cn2c(n1)OC[C@@H](NCc1ccc(OC(F)(F)F)cc1Cl)C2; test: as §1; outline: as §2
# [29] = substrate: O=CN(Cc1ccc(OC(F)(F)F)cc1)[C@@H]1COc2nc([N+](=O)[O-])cn2C1; test: as §1; outline: as §2
# [30] = substrate: O=[N+]([O-])c1cn2c(n1)OC[C@@H](NCc1ccc(OC(F)(F)F)cc1Oc1ccccc1)C2; test: as §1; outline: as §2
# [31] = substrate: O=C(c1ccccc1Cl)N(Cc1ccc(OC(F)(F)F)cc1)[C@@H]1COc2nc([N+](=O)[O-])cn2C1; test: as §1; outline: as §2
# [32] = substrate: CCC(N[C@@H]1COc2nc([N+](=O)[O-])cn2C1)c1ccc(OC(F)(F)F)cc1; test: as §1; outline: as §2
# [33] = substrate: COc1cc(CO[C@@H]2COc3nc([N+](=O)[O-])cn3C2)ccc1OC(F)(F)F; test: as §1; outline: as §2
# [34] = substrate: O=[N+]([O-])c1cn2c(n1)OC[C@@H](OCc1ccc(OC(F)(F)F)c(F)c1)C2; test: as §1; outline: as §2
# [35] = substrate: CN(Cc1ccc(OC(F)(F)F)cc1)[C@@H]1COc2nc([N+](=O)[O-])cn2C1; test: as §1; outline: as §2
# [36] = substrate: O=C(c1cccc(Cl)c1)N(Cc1ccc(OC(F)(F)F)cc1)[C@@H]1COc2nc([N+](=O)[O-])cn2C1; test: as §1; outline: as §2
# [37] = substrate: COc1cc(OC(F)(F)F)ccc1CN[C@@H]1COc2nc([N+](=O)[O-])cn2C1; test: as §1; outline: as §2
# [38] = substrate: O=[N+]([O-])c1cn2c(n1)OC[C@@H](NCc1ccc(OC(F)(F)F)cc1O)C2; test: as §1; outline: as §2
# [39] = substrate: O=[N+]([O-])c1cn2c(n1)OC[C@@H](NCc1ccc(OC(F)(F)F)c(O)c1)C2; test: as §1; outline: as §2
# [40] = substrate: COc1cc(CN[C@@H]2COc3nc([N+](=O)[O-])cn3C2)ccc1OC(F)(F)F; test: as §1; outline: as §2
# [41] = substrate: O=[N+]([O-])c1cn2c(n1)OC[C@@H](OCc1ccc(OC(F)(F)F)cc1)C2; test: as §1; outline: as §2
# [42] = substrate: O=[N+]([O-])c1cn2c(n1)OC[C@@H](NCc1ccc(OC(F)(F)F)c(Oc3ccccc3)c1)C2; test: as §1; outline: as §2
# [43] = substrate: CC(=O)N(Cc1ccc(OC(F)(F)F)cc1)[C@@H]1COc2nc([N+](=O)[O-])cn2C1; test: as §1; outline: as §2
# [44] = substrate: O=[N+]([O-])c1cn2c(n1)OC[C@@H](NCc1ccc(OC(F)(F)F)c(N3CCOCC3)c1)C2; test: as §1; outline: as §2
protein,measurement,setting,value
B1,kcat/Km,[1],0.17
same,kcat/Km,[2],0
same,kcat/Km,[3],0.17
same,kcat/Km,[4],0.09
same,kcat/Km,[5],0.37
same,kcat/Km,[6],0.19
same,kcat/Km,[7],0.16
same,kcat/Km,[8],0.17
same,kcat/Km,[9],0.42
same,kcat/Km,[10],0.14
same,kcat/Km,[11],0.2
same,kcat/Km,[12],0.2
same,kcat/Km,[13],0.32
same,kcat/Km,[14],0.12
same,kcat/Km,[15],0.16
same,kcat/Km,[16],0.25
same,kcat/Km,[17],0.21
same,kcat/Km,[18],0.17
same,kcat/Km,[19],0.21
same,kcat/Km,[20],0.4
same,kcat/Km,[21],0.15
same,kcat/Km,[22],0.31
same,kcat/Km,[23],0.31
same,kcat/Km,[24],0.31
same,kcat/Km,[25],0.31
same,kcat/Km,[26],0.04
same,kcat/Km,[27],0.37
same,kcat/Km,[28],0.27
same,kcat/Km,[29],0.07
same,kcat/Km,[30],0.42
same,kcat/Km,[31],0.13
same,kcat/Km,[32],0.14
same,kcat/Km,[33],0.24
same,kcat/Km,[34],0.33
same,kcat/Km,[35],0.25
same,kcat/Km,[36],0.25
same,kcat/Km,[37],0.15
same,kcat/Km,[38],0.18
same,kcat/Km,[39],0.13
same,kcat/Km,[40],0.19
same,kcat/Km,[41],0.15
same,kcat/Km,[42],0.13
same,kcat/Km,[43],0.02
same,kcat/Km,[44],0.1
